Measurements from ChEMBL document CHEMBL4825764, “Flavonoid Monomers as Potent, Nontoxic, and Selective Modulators of the Breast Cancer Resistance Protein (ABCG2)” (J Med Chem, 2021).

Key:
[1] = species on record: Homo sapiens; experiment: Selectivity index, ratio of EC50 for inhibition of P-gp (unknown origin) expressed in LCC6MDR cells assessed as reversal of paclitaxel resistance to EC50 for inhibition of BCRP (unknown origin) transfected in HEK293/R2 cells assessed as reversal of topotecan resistance; format: cell-based
Outline: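 Selectivity index is the EC50 against the other transporter's line divided by the EC50 in the BCRP line. All values come from 5-day MTS reversal assays. These use topotecan in HEK293/R2 (0–2000 nM) or MCF7-MX100 (0–100 μM), doxorubicin in 2008/MRP1, and paclitaxel in LCC6MDR, each with modulator at 0–1000 nM.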

[2] = species on record: Homo sapiens; experiment: Selectivity index, ratio of EC50 for inhibition of P-gp (unknown origin) expressed in LCC6MDR cells assessed as reversal of mitoxantrone resistance to EC50 for inhibition of BCRP (unknown origin) expressed in HEK293/R2 cells assessed as reversal of mitoxantrone resistance; format: cell-based
Outline: (§1)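 Selectivity index is the EC50 in 2008/MRP1 or LCC6MDR divided by the EC50 in HEK293/R2. All three lines were measured by 5-day mitoxantrone co-incubation with modulator, with MTS/PMS read-out at 490 nm.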

[3] = species on record: Homo sapiens; experiment: Selectivity index, ratio of EC50 for inhibition of MRP1 (unknown origin) expressed in 2008/MRP1 cells assessed as reversal of mitoxantrone resistance to EC50 for inhibition of BCRP (unknown origin) expressed in HEK293/R2 cells assessed as reversal of mitoxantrone resistance; format: cell-based; outline: as §1
[4] = molecular target: T1, Broad substrate specificity ATP-binding cassette transporter ABCG2 (Homo sapiens, UniProt Q9UNQ0); experiment: Inhibition of BCRP (unknown origin) expressed in human HEK293/R2 cells assessed as increase in intracellular mitoxantrone accumulation by measuring fold change at 1 uM after 2 hrs in presence of mitoxantrone by flow cytometry analysis relative to control; format: cell-based; conditions: hek293/r2, 2 h
T1 sequence (Q9UNQ0 whole entry): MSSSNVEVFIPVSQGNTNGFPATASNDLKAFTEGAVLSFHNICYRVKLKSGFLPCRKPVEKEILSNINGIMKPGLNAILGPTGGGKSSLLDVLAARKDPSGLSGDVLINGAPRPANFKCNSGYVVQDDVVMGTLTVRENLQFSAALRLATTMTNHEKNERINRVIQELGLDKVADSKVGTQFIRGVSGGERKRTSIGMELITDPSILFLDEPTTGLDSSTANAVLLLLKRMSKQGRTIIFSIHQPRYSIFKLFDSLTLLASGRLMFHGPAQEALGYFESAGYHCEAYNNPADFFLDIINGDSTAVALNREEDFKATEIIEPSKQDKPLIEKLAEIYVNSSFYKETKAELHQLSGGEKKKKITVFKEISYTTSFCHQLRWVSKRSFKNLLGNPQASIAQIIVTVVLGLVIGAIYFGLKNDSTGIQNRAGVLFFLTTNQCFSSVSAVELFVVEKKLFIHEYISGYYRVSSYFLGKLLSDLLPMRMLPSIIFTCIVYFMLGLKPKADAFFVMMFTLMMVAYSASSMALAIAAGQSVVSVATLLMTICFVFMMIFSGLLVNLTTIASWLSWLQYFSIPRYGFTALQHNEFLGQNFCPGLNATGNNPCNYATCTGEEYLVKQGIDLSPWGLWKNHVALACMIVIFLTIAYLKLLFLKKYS
Outline: (§2)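 5 × 10^5 HEK293/pcDNA3.1 or HEK293/R2 cells in 1 mL were incubated 2 hr at 37 °C with 50 μM topotecan or 5 μM mitoxantrone plus 1 or 2 μM modulator, with DMSO as the vehicle control. Cells were washed in cold PBS and resuspended in FACS buffer. Flow cytometry read FL1 (topotecan) or FL4 (mitoxantrone) over 50,000 events, normalized to wild-type cells.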

[5] = molecular target: T1, Broad substrate specificity ATP-binding cassette transporter ABCG2; experiment: Inhibition of BCRP (unknown origin) expressed in human HEK293/R2 cells assessed as increase in intracellular mitoxantrone accumulation by measuring fold change at 2 uM after 2 hrs in presence of mitoxantrone by flow cytometry analysis relative to control; format: cell-based; conditions: hek293/r2, 2 h; outline: as §2
[6] = molecular target: T1, Broad substrate specificity ATP-binding cassette transporter ABCG2; experiment: Inhibition of BCRP (unknown origin) expressed in HEK293/R2 cells assessed as reduction in BCRP protein level at 1 uM after 4 days by Western blot analysis; conditions: hek293/r2, 96 h

inhibition (INH) [6]: Not Active
SMILES: COC(=O)c1cccc(COc2c(-c3ccc(OCCCCc4cn(Cc5ccccc5)nn4)cc3)oc3ccccc3c2=O)c1
Ratio EC50 [1]: 96 | Ratio EC50 [2]: 52 | Ratio EC50 [3]: 68 | fold change (FC) [4]: 5.9 | fold change (FC) [5]: 5.7
